Lmaj promast = Leishmania major promastigote growth inhibition | Leishmania major promastigotes, resazurin fluorescence viability | inhibition, % at 10 µM | actives 9% (n = 200,000); in the data active = inhibition above about 50%;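 also: promastigotes grown with compound for 44 hours at 28 °C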
HSF1 inh = HSF1 inhibition; AID 2098; activity change, negative = inhibition, % at 7.5 µM (by protocol); NIH3T3-HGL HSE-luciferase, MG132-induced, luminescence 8 h; active compounds read low; actives 0.77% (n = 300,000);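 active = more than half of replicate wells show activity change below -50%, luminescence cut by over half; inconclusive = some wells, but at most half, below -50%; inactive = no replicate well below -50%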;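 also: luciferase reports HSF-1 transcriptional activity via heat shock element; 0% = median of DMSO wells and -100% = zero luminescence signal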
T cruzi inh = blocks replication of Trypanosoma cruzi; AID 1885; actives 1.4% (n = 300,000); T. cruzi beta-gal in NIH3T3, luminescence, 90 h; inhibition, % (test concentration not listed);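 active = mean inhibition across valid replicates above about 55%, limit read from the data; inconclusive = mean below that limit but half or more replicates reach it; inactive = mean below it, under half of replicates reach it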;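 also: signal also drops with host cell toxicity which is not excluded here; 0% = plate median of DMSO wells and 100% = zero luminescence signal; higher percent means less beta-gal luminescence so fewer parasites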
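System – NIH/3T3 host cells with β-galactosidase reporter T. cruzi · Doses – single 50 nL compound addition per well in DMSO · Reagent – 5000 T. cruzi trypomastigotes/well · Medium – Low-serum DMEM with 2% FBS · Timing – ≥90 h infection period, 3 h prior cell attachment · Evaluation – parasite load inhibition, % · Technique – GalScreen luminescence, 60 min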
HSF-1 act = increases HSF-1 driven luciferase reporter signal; NIH3T3-HGL HSF-1 luciferase reporter, MG132, 8 h; 100% = twice DMSO control signal; activation, % at 9 µM; actives 1.7% (n = 300,000);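 active = mean replicate activation of at least 50% with a set share of replicates each reaching 50%; inconclusive = only one of those two conditions met; inactive = mean below 50% and too few replicates reaching it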;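 also: 0% = median of the neutral control wells and 100% = twice that signal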
Hsp70 activator = transcriptional activators of Hsp70; HeLa Hsp70 promoter luciferase reporter, luminescence; scaled: vehicle 0, proteasome-inhibitor control 100%; activation, % at 10 µM; actives 0.04% (n = 200,000); AID 1203;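 active = activation above the mean across all tested compounds plus 3 SD, cutoff set per campaign, cut at about 5.5% in these data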;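 also: 100% = MG132 at 30 µM as the positive control and 0% = DMSO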
* = called active by the depositor. Shown is part of a subset that was picked to be rich in hits.

`Cc1ccc(NC(=O)c2cc(NC(=O)/C=C\C(=O)O)ccc2N2CCCCC2)cc1` gave HSF1 inh -3, T cruzi inh -1 and HSF-1 act -4.
For Cn1c(-c2ccccc2)cnc1SCc1nc2ccccc2c(=O)[nH]1 the results were Lmaj promast -1, HSF1 inh 67, T cruzi inh 14, HSF-1 act 104* and Hsp70 activator 0.
Screening COc1ccc(CN(C)CC(=O)Nc2cc3oc4ccccc4c3cc2OC)c(OC)c1 returned Lmaj promast 97*, HSF1 inh 1, T cruzi inh 37, HSF-1 act 13 and Hsp70 activator 0.
CC1=C(C)/C(=N/OC(=O)c2cccc([N+](=O)[O-])c2)C=CC1=O was read as Lmaj promast 100*, HSF1 inh 27, T cruzi inh -27, HSF-1 act 31 and Hsp70 activator 0.
For CC(=O)c1ccc(N2C(=NC(=O)CCc3ccccc3)SC3CS(=O)(=O)CC32)cc1 (stereo not given) the results were HSF1 inh 3, T cruzi inh 9 and HSF-1 act -13.
For Cc1ccccc1CCN(C(=O)Cn1nnc2ccccc21)C(C(=O)NCC1CCCO1)c1nc2ccccc2n1C (stereo not given) the results were Lmaj promast -3, HSF1 inh 1, T cruzi inh 11, HSF-1 act -1 and Hsp70 activator 0.
Cc1ccc(NC(=O)CCc2ccc(C)o2)cc1 was read as HSF1 inh -1, T cruzi inh -2 and HSF-1 act -2.
Screening Cc1cc(C)c2c(CN3CCN(Cc4ccc5c(c4)OCO5)CC3)cc(=O)oc2c1C returned Lmaj promast 16, HSF1 inh 0, T cruzi inh 31, HSF-1 act -2 and Hsp70 activator 0.
Screening Cc1cc(=O)[nH]c(SCC(=O)Nc2ccccc2C)n1 returned Lmaj promast -8, HSF1 inh 0, T cruzi inh -20, HSF-1 act -9 and Hsp70 activator 0.
C=CC[C@@H]1Cc2c(Br)ccc(Br)c2[C@@H](CC=C)N1 was read as Lmaj promast 7, HSF1 inh 34, T cruzi inh -19, HSF-1 act 61* and Hsp70 activator 0.
Screening Oc1ccc(CN2CCCc3ccccc32)c2cccnc12 returned Lmaj promast 27, HSF1 inh -69*, T cruzi inh -7, HSF-1 act -70 and Hsp70 activator 0.
CC(C)(C)NC(=O)COc1ccccc1C#N was read as Lmaj promast -6, HSF1 inh -5, T cruzi inh -10, HSF-1 act 1 and Hsp70 activator 0.
Screening CN(c1ccccc1)S(=O)(=O)c1cccc(NC(=O)Cn2cnc3ccccc3c2=O)c1 returned Lmaj promast 98*, HSF1 inh 9, T cruzi inh 7, HSF-1 act 8 and Hsp70 activator 0.
Screening O=C(CCN1C(=O)C2CCCCC2C1=O)Nc1ccc(F)c(F)c1F (stereo not given) returned Lmaj promast -4, HSF1 inh -1, T cruzi inh 2, HSF-1 act -13 and Hsp70 activator 0.
CN(CC(=O)Nc1cccc(F)c1)C(=O)CCc1nc2ccccc2c(=O)[nH]1 was read as HSF1 inh 0, T cruzi inh -17 and HSF-1 act -5.
Screening CCOC(=O)C1CCCN(C(=O)c2cccc(S(=O)(=O)N(Cc3ccccc3)c3ccccc3OC)c2)C1 (stereo not given) returned HSF1 inh 10, T cruzi inh 56* and HSF-1 act 16.
Screening Cc1ccccc1OCC(O)CN1CCN(CCN2C(=O)c3cccc4cccc(c34)C2=O)CC1 (stereo not given) returned Lmaj promast 100*, HSF1 inh 14, T cruzi inh 56*, HSF-1 act 30 and Hsp70 activator -1.
NS(=O)(=O)c1ccc(N/N=C2/CCCc3ccccc32)c([N+](=O)[O-])c1 was read as Lmaj promast 9, HSF1 inh 3, T cruzi inh 13, HSF-1 act 29 and Hsp70 activator 0.
`Cc1ccc2nc(-c3ccncc3)c(NC3CCCC3)n2c1` gave Lmaj promast 31, HSF1 inh -1, T cruzi inh 77*, HSF-1 act -4 and Hsp70 activator 0.
CN(C)S(=O)(=O)c1ccc(C(=O)OCCCN=C2NS(=O)(=O)c3ccccc32)cc1 was read as Lmaj promast -5, HSF1 inh -67*, T cruzi inh -9, HSF-1 act -73 and Hsp70 activator 0.
`COC(=O)c1ccc(-n2nnnc2SCC(=O)Nc2ccccc2F)cc1` gave HSF1 inh -5, T cruzi inh -6 and HSF-1 act 0.

High-throughput results from PubChem BioAssay.
